Assays:
[1] = system: ICR mice; assay: Nicotine conditioned place preference; format: in vivo, mouse
Outline: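 Male ICR mice underwent unbiased three-chamber CPP. Day 1: 5-min middle-chamber habituation, then 15 min free access as baseline. Days 2–4: two 20-min conditioning sessions daily, 4 h apart. Controls got saline in both large chambers, with i.p. pretreatment 15 min before. Day 5: 15-min drug-free test. Score = test minus baseline time on the paired side.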

[2] = system: mice; conditions: ref Jackson et al., 2017; cited from earlier work
[3] = system: dependent smokers; conditions: ref Perkins et al., 2016; cited from earlier work
[4] = system: smokers; conditions: clinical trials; ref Robinson et al., 2017; cited from earlier work
[5] = target: T1, PPAR-α (Mus musculus, UniProt P23204); assay: PPAR-α luciferase assay in COS-7 cells; format: cell-based; conditions: 18 h
T1 sequence (P23204 1-468): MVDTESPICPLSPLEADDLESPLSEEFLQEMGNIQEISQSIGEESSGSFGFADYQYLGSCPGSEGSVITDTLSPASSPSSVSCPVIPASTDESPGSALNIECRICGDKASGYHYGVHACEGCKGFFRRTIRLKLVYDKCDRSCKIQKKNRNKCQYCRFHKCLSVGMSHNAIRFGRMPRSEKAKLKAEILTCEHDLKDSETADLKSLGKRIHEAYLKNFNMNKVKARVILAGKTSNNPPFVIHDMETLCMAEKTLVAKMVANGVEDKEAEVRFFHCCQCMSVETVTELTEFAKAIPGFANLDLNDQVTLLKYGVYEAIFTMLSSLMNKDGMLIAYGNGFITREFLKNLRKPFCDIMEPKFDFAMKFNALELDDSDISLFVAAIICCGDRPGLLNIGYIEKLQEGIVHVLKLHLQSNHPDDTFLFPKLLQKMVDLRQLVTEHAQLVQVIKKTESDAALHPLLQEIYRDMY
Outline: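 COS-7 cells in DMEM with 10% FBS were transfected by lipofection with mouse PPAR-α (25 ng), PPRE×3-TK-luciferase (300 ng), β-galactosidase control (100 ng) and empty pcDNA3 (75 ng) per well. Next day the medium was replaced with compound-containing medium for 18 h. Firefly luciferase chemiluminescence was normalised to β-galactosidase activity and compared by Welch-corrected t-test.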

[6] = system: ICR mice; assay: Cumulative CP55,940 dose-response study; format: in vivo, mouse
Outline: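 Male ICR mice (6–8 weeks, 27–32 g) received test compound (60 mg/kg i.p.) or vehicle 10 min before the first CP55,940 dose. Further doses followed every 40 min. Bar-test catalepsy, tail-flick and rectal temperature were measured at baseline and 30 min after each dose. Analysis was two-way ANOVA with Sidak post-hoc.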

[7] = system: ICR mice; conditions: ref Ignatowska-Jankowska et al., 2015; cited from earlier work
[8] = target: human recombinant CB2 receptor (Homo sapiens, UniProt P34972); assay: Cannabinoid receptor binding, [3H]-CP-55,940 displacement, CB2
Outline: (§1)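 Membranes from HEK-293 cells stably expressing the human receptor (CB1 Bmax 2.5, CB2 Bmax 4.7 pmol/mg protein) were incubated with test compound and [3H]-CP-55,940 for 90 min at 30 °C. […] Nonspecific binding was defined with 10 μM WIN 55212-2. Ki came from IC50 via Cheng-Prusoff; at least 3 experiments, mean ± SEM.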

[9] = system: ICR mice; assay: Morphine conditioned place preference; format: in vivo, mouse; conditions: OlGly i.p. pretreatment, morphine 10 mg/kg s.c. (methods)
Outline: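 Unbiased three-chamber CPP in male ICR mice. Day 1 baseline: 15 min free access after 5-min habituation. Days 2–4: twice-daily conditioning, 4 h apart and counterbalanced. Test compound or vehicle was given i.p. 15 min before morphine (10 mg/kg s.c.); 30-min sessions began 15 min after morphine. Day 5: 15-min drug-free test. Score = test minus baseline time in the morphine-paired side.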

[10] = system: ICR mice; assay: Tetrad behavioral assessment; format: in vivo, mouse; conditions: for Distance traveled / Speed / Time immobile: 10 min recording starting 5 min after injection; for Δ rectal temperature / Catalepsy / Antinociception: 30 min after injection; for Catalepsy: bar test; for Antinociception: tail withdrawal
Outline: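 Mice were acclimated at least 1 h, then baseline tail-withdrawal latency and body temperature were taken. Test compound or vehicle was given i.p.; 30 min later came bar-test catalepsy (immobility over 60 s), tail withdrawal (%MPE with 10 cutoff) and Δ temperature. Locomotor: 5 min post-dose, distance (cm) and immobile time (s) were video-tracked for 10 min. Analysis: one-way ANOVA, Dunnett.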

[11] = target: T2, fatty acid amide hydrolase (Rattus norvegicus, UniProt P97612); assay: AEA hydrolysis by rat brain membranes; format: biochemical
T2 sequence (P97612 1-579): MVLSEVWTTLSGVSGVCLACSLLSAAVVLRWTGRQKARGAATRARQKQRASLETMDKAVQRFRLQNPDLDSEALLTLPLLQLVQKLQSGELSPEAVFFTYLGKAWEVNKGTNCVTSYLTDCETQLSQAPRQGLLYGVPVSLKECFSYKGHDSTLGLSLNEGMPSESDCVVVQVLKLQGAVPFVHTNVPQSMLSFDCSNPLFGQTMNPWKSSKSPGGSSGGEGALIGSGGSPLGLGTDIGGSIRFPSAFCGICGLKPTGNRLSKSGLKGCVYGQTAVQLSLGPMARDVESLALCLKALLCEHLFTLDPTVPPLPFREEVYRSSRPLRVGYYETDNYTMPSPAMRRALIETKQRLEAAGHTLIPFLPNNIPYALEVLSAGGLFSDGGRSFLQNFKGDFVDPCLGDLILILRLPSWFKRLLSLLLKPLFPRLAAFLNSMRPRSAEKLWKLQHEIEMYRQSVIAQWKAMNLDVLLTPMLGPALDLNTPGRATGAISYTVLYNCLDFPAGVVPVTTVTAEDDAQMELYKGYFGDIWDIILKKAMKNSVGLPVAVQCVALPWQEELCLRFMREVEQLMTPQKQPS

[12] = target: human recombinant CB1 receptor (Homo sapiens, UniProt P21554); assay: Cannabinoid receptor binding, [3H]-CP-55,940 displacement, CB1
Outline: as §1

[13] = system: nicotine-dependent mice; assay: Mecamylamine-precipitated nicotine withdrawal; format: in vivo, mouse
Outline: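 Male ICR mice (6–8 weeks, 27–32 g) had s.c. minipumps implanted under isoflurane, delivering nicotine 24 mg/kg/day or saline for 14 days. On day 15 they got the test compound i.p. (10, 30 or 60 mg/kg) or vehicle, then mecamylamine 2 mg/kg s.c. at 15 min. From 25 min, blinded scoring: 5 min elevated plus maze (open/closed-arm time, arm crosses), then 20 min somatic signs; n = 7–8/group.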

[14] = OlGly levels in plasma and brain regions after i.p. injection; format: in vivo, mouse
Outline: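 ICR mice received test compound (60 mg/kg i.p.) or vehicle. After 15 min, plasma, insular cortex, hippocampus and hypothalamus were collected. Samples were extracted with chloroform/methanol/50 mM Tris-HCl pH 7.5 (2:1:1) containing deuterated internal standards. Quantification was by isotope-dilution LC-MS (C18 column, isocratic methanol/water/acetic acid, positive ESI).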

[15] = system: rats; conditions: ref Chaturvedi et al., 2006; cited from earlier work
[16] = 60 mg/kg i.p., 15 min after injection, ICR mice

Sequence of human recombinant CB2 receptor (P34972 whole entry): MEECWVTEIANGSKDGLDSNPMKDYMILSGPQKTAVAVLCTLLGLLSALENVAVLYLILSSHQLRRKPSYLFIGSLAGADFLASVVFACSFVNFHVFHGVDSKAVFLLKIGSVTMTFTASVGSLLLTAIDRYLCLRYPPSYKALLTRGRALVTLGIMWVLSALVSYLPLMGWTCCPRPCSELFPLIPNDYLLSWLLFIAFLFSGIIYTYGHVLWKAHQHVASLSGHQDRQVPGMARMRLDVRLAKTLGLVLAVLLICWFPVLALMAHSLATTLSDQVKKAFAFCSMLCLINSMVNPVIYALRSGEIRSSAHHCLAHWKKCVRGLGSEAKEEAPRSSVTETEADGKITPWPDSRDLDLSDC
Sequence of human recombinant CB1 receptor (P21554 whole entry): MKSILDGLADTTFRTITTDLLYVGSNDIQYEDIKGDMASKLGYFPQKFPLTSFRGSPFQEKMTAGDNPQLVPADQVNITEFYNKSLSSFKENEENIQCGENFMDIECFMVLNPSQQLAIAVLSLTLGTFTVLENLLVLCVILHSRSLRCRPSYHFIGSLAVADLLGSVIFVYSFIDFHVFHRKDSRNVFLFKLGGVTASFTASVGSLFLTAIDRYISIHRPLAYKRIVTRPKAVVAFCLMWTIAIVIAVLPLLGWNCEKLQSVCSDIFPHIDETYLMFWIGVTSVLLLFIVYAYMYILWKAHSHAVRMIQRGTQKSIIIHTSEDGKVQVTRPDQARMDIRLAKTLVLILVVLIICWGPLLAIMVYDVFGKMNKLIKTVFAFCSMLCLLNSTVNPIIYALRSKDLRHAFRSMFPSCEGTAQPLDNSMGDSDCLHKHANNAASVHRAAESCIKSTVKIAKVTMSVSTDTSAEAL

CCC(=O)NC[C@H](Cc1ccc(OCCc2nc(-c3ccccc3)oc2C)cc1)N/C(C)=C\C(=O)c1ccc(C(F)(F)F)cc1 [GW6471, N-((2S)-2-(((1Z)-1-methyl-3-oxo-3-(4-(trifluoromethyl)phenyl)prop-1-enyl)amino)-3-(4-(2-(5-methyl2phenyl-1,3-oxazol-4-yl)ethoxy)phenyl)propyl)propanamide, reference compound]
Effect on OlGly blockade of nicotine CPP ([1]; GW6471 2 mg/kg i.p. 30 min before OlGly, mice): fully prevented OlGly blockade of nicotine CPP

CC(C)OC(=O)C(C)(C)Oc1ccc(C(=O)c2ccc(Cl)cc2)cc1 [fenofibrate]
Reversal of nicotine withdrawal [2]: failed to reverse nicotine withdrawal | Ability to stop smoking during a brief practice quit period [3]: did not facilitate the ability to stop smoking

Cc1c(C(=O)NN2CCCCC2)nn(-c2ccc(Cl)cc2Cl)c1-c1ccc(Cl)cc1 [rimonabant]
Smoking abstinence compared with placebo [4]: effectively improved smoking abstinence

CC(C)(Sc1ccc(CCN(CCCCC2CCCCC2)C(=O)NC2CCCCC2)cc1)C(=O)O [GW7647, reference compound]
Luciferase activity compared to DMSO ([5]; GW7647 10 mM as printed in Fig. 6): significantly increased luciferase activity

(−)-cis-3-[2-hydroxy-4-(1,1-dimethylheptyl)phenyl]-trans-4-(3-hydroxypropyl)-cyclohexanol [CP55,940, reference compound]
Catalepsy, antinociception and hypothermia ([6]; cumulative 0, 0.3, 1 and 3 mg/kg i.p., vehicle-pretreated mice): dose-dependently induced

Cc1ccc2c(C(C[N+](=O)[O-])c3cccs3)c(-c3ccccc3)[nH]c2c1 (stereo not shown) [ZCZ011]
Shift of the CP55,940 dose-response curve (antinociceptive, cataleptic, hypothermic effects) [7]: elicited a leftward shift

CCCCCCCC/C=C\CCCCCCCC(=O)NCC(=O)O [OlGly, N-oleoyl-glycine]
IC50 [8]: > 50 µM | Ki [8]: > 50 µM | CB2 displacement produced by maximum dose tested (50 μM) ([8]; 50 μM): 15.5 ± 6.40% | Morphine CPP [9]: did not carry over to morphine CPP | Distance traveled ([10]; 10 mg/kg i.p.): 24.3 ±1.2 cm | Speed ([10]; 10 mg/kg i.p.): 8.1 ± 0.4 cm/s | Time immobile ([10]; 10 mg/kg i.p.): 8.6 ± 1.6 s | Δ rectal temperature ([10]; 10 mg/kg i.p.): −0.90 ± 0.19 °C | Catalepsy ([10]; 10 mg/kg i.p.): 0.0 s | Antinociception ([10]; 10 mg/kg i.p.): 12.0± 6.6 %MPE | Distance traveled ([10]; 30 mg/kg i.p.): 21.5±1.7 cm | Speed ([10]; 30 mg/kg i.p.): 7.2 ± 0.6 cm/s | Time immobile ([10]; 30 mg/kg i.p.): 11.8 ± 6.2 s | Δ rectal temperature ([10]; 30 mg/kg i.p.): −1.13 ± 0.26 °C | Catalepsy ([10]; 30 mg/kg i.p.): 0.0 s | Antinociception ([10]; 30 mg/kg i.p.): 6.0 ± 4.5 %MPE | Distance traveled ([10]; 100 mg/kg i.p.): 18.6±1.5 cm | Speed ([10]; 100 mg/kg i.p.): 6.21 ± 0.5 cm/s | Time immobile ([10]; 100 mg/kg i.p.): 17.4 ± 7.3 s | Δ rectal temperature ([10]; 100 mg/kg i.p.): −0.22 ± 0.5431 °C | Catalepsy ([10]; 100 mg/kg i.p.): 0.0 s | Antinociception ([10]; 100 mg/kg i.p.): 25.9±11.0 %MPE | Development of nicotine-induced CPP ([1]; i.p. 15 min before nicotine 0.5 mg/kg s.c. on conditioning days, mice): dose-dependently prevented the development of nicotine-induced CPP | Place preference in saline-treated mice ([1]; saline-treated mice): did not affect place preference | IC50 [11]: 8.65 µM | inhibition at 50 µM ([11]; read-out: FAAH inhibition produced by maximum dose tested (50 μM)): 89.4% | Shift of the CP55,940 dose-response relationship in the tetrad assay ([6]; OlGly 60 mg/kg i.p. 10 min before first CP55,940 dose, mice): did not alter the dose-response relationship | IC50 [12]: 45.5 ± 5.1 µM | Ki [12]: 27.8 ± 3.1 µM | CB1 displacement produced by maximum dose tested (50 μM) ([12]; 50 μM): 55.9 ± 7.3% | Number of mecamylamine-precipitated somatic withdrawal signs ([13]; 60 mg/kg i.p., nicotine-dependent mice): attenuated the number of mecamylamine-precipitated somatic withdrawal signs | Overt behavioral alterations in control mice ([13]; control mice continuously infused with saline): did not elicit overt behavioral alterations | Luciferase activity compared to DMSO ([5]; OlGly 10 mM, 50 μM and 100 mM as printed in Fig. 6): significantly increased luciferase activity | OlGly levels in hippocampus [14, 16]: 186.0 ± 60.05 pmol/g | OlGly levels in hypothalamus [14, 16]: 245.6 ± 108.1 pmol/g | OlGly levels in insula [14, 16]: 168.0 ± 60.28 pmol/g | concentration at 15 min ([14]; ICR, mouse, plasma, intraperitoneal, 60 mg/kg): 2000 ± 627 nM | Locomotor activity [15]: decreases locomotor activity | Reduction of body temperature [15]: 1.5–2.0 °C

From article PMC6408981 (Neuropharmacology, 2018)
